The source made the active and inactive calls. The rule behind the calls is not given here.
How the values were obtained:
[1] = target: T1, Ras guanyl-releasing protein 3 (Homo sapiens, UniProt Q8IV61); experiment: Displacement of [3H]PDBu from recombinant human GFP-tagged RasGRP3 expressed in Escherichia coli BL21 after 5 mins by scintillation counting analysis in presence of phosphatidylserine
T1 sequence (Q8IV61 whole entry): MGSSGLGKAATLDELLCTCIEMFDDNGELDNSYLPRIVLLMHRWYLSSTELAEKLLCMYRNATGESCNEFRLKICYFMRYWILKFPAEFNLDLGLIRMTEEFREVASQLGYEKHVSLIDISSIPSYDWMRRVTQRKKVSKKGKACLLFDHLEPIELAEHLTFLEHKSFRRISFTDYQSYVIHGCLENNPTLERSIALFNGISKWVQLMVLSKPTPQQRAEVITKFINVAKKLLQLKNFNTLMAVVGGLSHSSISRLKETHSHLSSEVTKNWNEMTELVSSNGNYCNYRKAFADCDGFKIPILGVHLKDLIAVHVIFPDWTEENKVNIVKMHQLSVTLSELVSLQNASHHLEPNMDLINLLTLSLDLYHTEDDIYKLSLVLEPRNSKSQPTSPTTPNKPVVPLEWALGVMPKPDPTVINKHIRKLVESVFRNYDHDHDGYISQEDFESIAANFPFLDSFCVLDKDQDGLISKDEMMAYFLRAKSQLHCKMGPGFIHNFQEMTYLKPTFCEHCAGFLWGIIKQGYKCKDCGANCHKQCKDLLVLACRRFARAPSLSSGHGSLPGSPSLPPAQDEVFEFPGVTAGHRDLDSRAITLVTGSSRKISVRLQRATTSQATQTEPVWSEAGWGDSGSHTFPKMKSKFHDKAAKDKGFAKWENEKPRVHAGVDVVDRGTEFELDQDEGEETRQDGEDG
Procedure, shortened: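 Competition for [3H]PDBu binding to RasGRP3 with 100 μg/ml phosphatidylserine present, run at 18°C to optimize stability. Values are mean ± SEM of triplicate independent experiments.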

Homo sapiens [2] = organism: Homo sapiens; experiment: Selectivity ratio of Ki for recombinant human PKC-epsilon to Ki for recombinant RasGRP1 C1 domain (unknown origin)
Homo sapiens [3] = organism: Homo sapiens; experiment: Selectivity ratio of Ki for recombinant human PKC-alpha to Ki for recombinant RasGRP1 C1 domain (unknown origin)
[4] = target: T2, Ras guanyl-releasing protein 3 (Homo sapiens) (UniProt Q8IV61); experiment: Activation of RasGRP3 (unknown origin) overexpressed in HEK293 cells assessed as protein phosphorylation at T133 at 0.1 to 30 uM after 30 mins by Western blot analysis; format: cell-based
T2 sequence (whole entry): T1 sequence (Q8IV61 whole entry)

[5] = target: Protein kinase C delta type (Homo sapiens) (UniProt Q05655); experiment: Activation of PKC-delta in HEK293 cells assessed as protein phosphorylation at S299 at 0.1 to 30 uM after 30 mins by Western blot analysis; format: cell-based
Chain of Protein kinase C delta type (Homo sapiens) (Q05655 whole entry, looked up): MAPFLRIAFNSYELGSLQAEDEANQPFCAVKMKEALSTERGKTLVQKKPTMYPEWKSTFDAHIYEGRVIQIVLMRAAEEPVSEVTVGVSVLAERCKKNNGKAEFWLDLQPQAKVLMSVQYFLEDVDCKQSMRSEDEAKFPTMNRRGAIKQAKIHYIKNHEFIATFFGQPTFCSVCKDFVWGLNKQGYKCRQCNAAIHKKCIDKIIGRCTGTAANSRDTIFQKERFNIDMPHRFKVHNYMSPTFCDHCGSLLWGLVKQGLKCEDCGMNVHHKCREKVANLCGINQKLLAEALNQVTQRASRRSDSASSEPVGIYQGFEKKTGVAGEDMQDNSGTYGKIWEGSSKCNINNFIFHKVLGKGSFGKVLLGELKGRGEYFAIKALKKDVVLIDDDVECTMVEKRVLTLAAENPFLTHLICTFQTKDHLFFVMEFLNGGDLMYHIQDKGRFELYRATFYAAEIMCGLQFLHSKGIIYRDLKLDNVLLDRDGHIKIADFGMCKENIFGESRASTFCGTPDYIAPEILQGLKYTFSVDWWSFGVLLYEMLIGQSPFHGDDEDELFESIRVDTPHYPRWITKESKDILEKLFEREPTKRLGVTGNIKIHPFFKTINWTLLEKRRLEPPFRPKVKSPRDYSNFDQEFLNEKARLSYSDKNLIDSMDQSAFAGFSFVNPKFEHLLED

[6] = target: Protein kinase C delta type (Homo sapiens) (UniProt Q05655); experiment: Activation of PKC-delta in HEK293 cells overexpressing RasGRP3 assessed as protein phosphorylation at S299 at 0.1 to 30 uM after 30 mins by Western blot analysis; format: cell-based
[7] = target: Protein kinase C delta type (Homo sapiens) (UniProt Q05655); experiment: Activation of PKC-delta in human Ramos cells assessed as protein phosphorylation at S299 at 10000 nM after 30 mins by Western blot analysis; format: cell-based
Procedure, shortened: (§1)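 Ramos cells in RPMI-1640 with 10% FBS and 1% L-glutamine, plated at 300,000 cells/ml, were exposed after 24 h to 0.01, 0.1, 1 and 10 μM compound for 30 min. Lysates were made in PBS with 0.5% Triton X-100 and sonicated. 7.5 μg protein was run on 10% Tris-glycine gels, blotted to nitrocellulose, probed overnight with phospho-specific primary antibodies and detected by ECL.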

[8] = target: Protein kinase C (PKC) (Homo sapiens) (UniProt O94806+P41743+P17252+P05129+Q05655+P05771+Q05513+Q02156+P24723+Q15139+Q04759); experiment: Activation of PKC in human Ramos cells assessed as PKD1 phosphorylation at S744/S748 at 10000 nM after 30 mins by Western blot analysis; format: cell-based; procedure, shortened: as §1
[9] = target: T2, Ras guanyl-releasing protein 3 (Homo sapiens); experiment: Binding affinity to recombinant human GFP-tagged RasGRP3 expressed in human LNCAP cells assessed as induction of protein translocation from plasma membrane to internal membrane at 10000 nM after 2 to 10 mins by confocal microscopic analysis; format: cell-based
Procedure, shortened: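 LNCaP cells were transiently transfected with human GFP-PKCδ or GFP-RasGRP3 and imaged 24 h later by live confocal microscopy (488 nm excitation) every 30 s for 30 min after 10 μM ligand. Distribution was assessed from representative images. n = 3–6.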

Lipid bilayer [10] = experiment: Binding affinity to […] embedded 9:1 DMPC/DMPG giant vesicle at 2.42 to 6.05 uM by fluorescence anisotropy method
Procedure, shortened: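 Giant vesicles (DMPC/DMPG 9:1, rapid evaporation, 0.1 M sucrose, 0.1 M KCl, 2 mM Tris pH 7.4) were loaded with DPH-TMA at 1.25 μM final for 30 min at room temperature. Compound from DMSO stock was added at 2.42 and 6.05 μM final. Anisotropy was read at 430 nm with 355 nm excitation.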

Lipid bilayer [11] = experiment: Binding affinity to NBD-PE embedded 9:1 DMPC/DMPG giant vesicle at 6.05 uM by FRET analysis
Procedure, shortened: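 Giant vesicles containing NBD-PE (100:1 phospholipid:fluorophore) were mixed with 6.05 μM compound from DMSO stock in Tris/sucrose/KCl buffer pH 7.4. NBD-PE emission was recorded after excitation at 330–370 nm, the indole excitation range. Triton addition served as the disruption control.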

| Compound | Ki [1] | Ratio Ki (Homo sapiens [2]) | Ratio Ki (Homo sapiens [3]) | Activity [4] | Activity [5] | Activity [6] | Activity [7] | Activity [8] | Activity [9] | Activity (Lipid bilayer [10]) | Activity (Lipid bilayer [11]) |
| --- | --- | --- | --- | --- | --- | --- | --- | --- | --- | --- | --- |
| CCCC(CCC)C(=O)OCC1(CO)C/C(=C\c2cn(C)c3ccccc23)C(=O)O1 (centres undefined) | 0.33 nM | 84 | 65 | Active | Active | Active | Active | Active | Active | Active | inactive |
| CCCC(CCC)C(=O)OCC1(CO)C/C(=C\c2ccc3ccn(C)c3c2)C(=O)O1 (centres undefined) | 1.22 nM | 9.3 | 9 | Active | Active | Active | Active | Active | Active | Active | Active |
| CCCC(CCC)C(=O)OCC1(CO)C/C(=C\c2cccc3c2ccn3C)C(=O)O1 (centres undefined) | 1.63 nM | 9.4 | 10 | Active | Active | Active | Active | Active | Active | inactive |  |
| CCCC(CCC)C(=O)OCC1(CO)C/C(=C\c2cccc3ccn(C)c23)C(=O)O1 (centres undefined) | 1.12 nM | 17 | 19 | Active | Active | Active | Active | Active | Active | Active | Active |
| CCCC(CCC)C(=O)OCC1(CO)C/C(=C\c2ccc3c(ccn3C)c2)C(=O)O1 (centres undefined) | 0.34 nM | 5.3 | 24 | Active | Active | Active | Active | Active | Active | inactive | Active |
